Source: PubChem
Only some compounds are listed: those with a hit (about 2.6% of all), similar ones and a draw of the others.
RAD54 branch: inhibitors of human RAD54 branch migration; RAD54 Holliday junction branch migration, FAM/BHQ fluorescence; inhibition, % at 10.4 µM; hit rate 0.14% among 360,000; AID 602329;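 active = mean normalized replicate activity at least 40 and at least half of replicates scoring 40 or more; inconclusive = only one of the two criteria met; inactive = mean below 40 and under half of replicates reaching 40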;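 also: inhibitors cause a drop in the FAM fluorescence signal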
E-selectin induc: E-selectin induction on HUVECs; HUVEC E-selectin immunofluorescence imaging; normalized: neutral wells 0, TNF-alpha wells 100; P16581; hit rate 0.37% among 260,000; activation, % at 7.58 µM; AID 686992;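 active = mean E-selectin-positive cell signal at least 10% of the positive control, reached in at least 60% of replicates, without over 20% cell loss; inconclusive = no rule given, readout overlaps actives, possibly toxicity-flagged; inactive = the rest, including those meeting only one limit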
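Test system – human umbilical vein endothelial cells (HUVEC), E-selectin induction · Input – 3,000 HUVEC seeded per well · Buffer or medium – EGM-2, gelatin · Compound dosing – single-point compound dose · Detection – immunofluorescence imaging · Measure – percent E-selectin-positive cells · Controls – TNF-alpha high, DMSO low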
GSIS activator: GLuc luminescence reporter in INS-1E cells, primary screen for activators of glucose-dependent secretion of insulin; INS-1E GLuc reporter insulin secretion, 2-3 h; AID 743287; activation, % at 16.6 µM; hit rate 0.61% among 370,000;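 active = lowest replicate activation of at least 40%, so every replicate reaches that level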
rRNA inh HTS: inhibitors of bacterial rRNA selective over humanized ribosomes; hit rate 1.6% among 350,000; E. coli WT GFP vs humanized-ribosome RFP mutants, fluorescence, 24 h; active compounds read low; DMSO median 0, no signal -100; GFP signal change (wild-type ribosome), % (concentration not given with the values);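 active = significant combined selectivity score with lowered wild-type GFP, culture density cut under 30%, mutant RFP and density less affected; inactive = any of these conditions unmet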
RAD52 anneal inh: inhibitors of human RAD52 DNA annealing; P43351; recombinant RAD52 DNA annealing, FRET fluorescence; inhibition, % at 18.7 µM; hit rate 0.46% among 360,000; AID 651710;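 active = every replicate showing at least 50% inhibition; inconclusive = mean inhibition at least 50% but not in every replicate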
MLL AF4-AF9 inh: inhibitors of human MLL-AF4/AF9 interaction | hit rate 0.47% among 350,000 | P42568 | AID 651704 | inhibition, % at 10 µM | AlphaScreen, biotin-AF4 peptide binding to FLAG-AF9;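 active = every replicate reaching a set inhibition limit, whatever the replicate mean, cut at about 25% in these data; inconclusive = mean inhibition reaches that limit but some replicates miss it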
Target sequence (P42568 whole entry, looked up): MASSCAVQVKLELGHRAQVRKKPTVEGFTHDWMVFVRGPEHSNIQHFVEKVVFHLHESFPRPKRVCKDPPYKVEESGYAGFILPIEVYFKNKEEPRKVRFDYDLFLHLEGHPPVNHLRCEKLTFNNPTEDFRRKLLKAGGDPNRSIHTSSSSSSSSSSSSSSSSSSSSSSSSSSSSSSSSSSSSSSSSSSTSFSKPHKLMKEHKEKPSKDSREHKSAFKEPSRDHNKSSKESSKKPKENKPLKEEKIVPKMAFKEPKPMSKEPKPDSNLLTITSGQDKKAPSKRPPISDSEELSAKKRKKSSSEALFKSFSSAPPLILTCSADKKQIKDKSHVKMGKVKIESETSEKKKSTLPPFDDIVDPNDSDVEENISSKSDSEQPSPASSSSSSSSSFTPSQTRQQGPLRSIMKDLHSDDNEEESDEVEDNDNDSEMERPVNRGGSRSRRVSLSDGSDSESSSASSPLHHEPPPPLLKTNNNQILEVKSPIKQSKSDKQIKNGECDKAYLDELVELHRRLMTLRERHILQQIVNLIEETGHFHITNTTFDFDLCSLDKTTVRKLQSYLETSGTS
Each line names hits and unclear results; the compound was inactive in the other large screens.

Cc1cccc(S(=O)(=O)N2CC[C@@H]3[C@H](CO)Nc4ccc(C#Cc5ccc(F)cc5)cc4[C@@H]32)c1	none
CCC(=O)N1CCCCN2[C@H](C1)[C@H](c1ccc(C#Cc3ccccc3)cc1)[C@@H]2CO	none
CCCN1CCN(C(=O)c2ccc(CS(=O)c3ccc(Cl)cc3)o2)CC1 (stereo unspecified)	E-selectin induc 49.1
COc1ccc(N2CCN(C(=O)c3oc4ccccc4c3C)CC2)cc1	rRNA inh HTS -38 (no result: RAD54 branch, E-selectin induc)
Cc1noc(NS(=O)(=O)c2ccc(NC(=O)c3cc(S(=O)(=O)N(C)c4ccccc4)ccc3Cl)cc2)c1C	none (no result: E-selectin induc)
NNc1nc(-c2ccccc2)cc(-c2ccc(Br)cc2)n1	rRNA inh HTS -25.3
C[C@H]1CN([C@@H](C)CO)C(=O)c2cc(NS(=O)(=O)c3ccc(Cl)cc3)ccc2O[C@@H]1CN(C)Cc1ccc2c(c1)OCO2	none
Cc1[nH]nc(N2CCCCC2)c1[N+](=O)[O-]	none (no result: E-selectin induc, GSIS activator, rRNA inh HTS, RAD52 anneal inh, MLL AF4-AF9 inh)
COc1cccc(C(=O)Oc2cc3c4c(c2)C(C)=CC(C)(C)N4C(=O)C3=O)c1	rRNA inh HTS -20, MLL AF4-AF9 inh 26 (no result: E-selectin induc)
Cc1ccc(S(=O)(=O)Nc2cccc3c2O[C@@H](CN(C)C(=O)NC2CCCCC2)[C@H](C)CN([C@@H](C)CO)C3=O)cc1	none
O=C(N[C@H]1CC[C@H](CCNC(=O)C2CCC2)O[C@@H]1CO)c1ccncc1	none
O=C([C@@H]1N[C@@H]2c3ccc(C4=CCCCC4)c(=O)n3C[C@@H]2[C@H]1CO)N1CCC(Cc2ccccc2)CC1	none
COc1ccc(CNC(=S)Nc2ccc(F)c(Cl)c2)cc1OC	rRNA inh HTS -27.2 (no result: RAD54 branch)
COc1cccc(NC(=O)N(C)C[C@H]2OCc3ccccc3-c3ccccc3C(=O)N([C@@H](C)CO)C[C@H]2C)c1	none
CC[C@H](C)[C@H](NC(N)=O)C(=O)NNC(=O)c1ccc(COc2cccc3cccnc23)cc1	MLL AF4-AF9 inh 35
Cc1cccc(NCC(=O)N/N=C/c2cccc(Br)c2)c1	none (no result: RAD54 branch)
COc1ccc2nc(C)cc(N/N=C/c3cccc(OC)c3O)c2c1	RAD54 branch 108.1, MLL AF4-AF9 inh 25.5 (no result: E-selectin induc)
CCN(CC)c1ccc(NC(=S)NC(=O)C2CCC2)cc1	MLL AF4-AF9 inh 25.7
C[C@@H]1CCCCO[C@@H](CN(C)C(=O)Nc2ccc(F)cc2)[C@H](C)CN([C@@H](C)CO)C(=O)c2cc(NC(=O)CCCN(C)C)ccc2O1	none
O=C(NC1CCN(Cc2ccccc2)CC1)c1ccc(Cn2c(=S)[nH]c3ccc(N4CCOCC4)cc3c2=O)cc1	none
Cc1cc(C)c(-n2c(SCc3nc4ccccc4s3)n[nH]c2=O)c(C)c1	rRNA inh HTS -23.9 (no result: RAD54 branch, E-selectin induc, MLL AF4-AF9 inh)
C[C@H](CO)N1C[C@H](C)[C@H](CN(C)CC2CC2)OCCCC[C@H](C)Oc2ccc(NC(=O)Nc3cccc4ccccc34)cc2C1=O	none (no result: RAD52 anneal inh, MLL AF4-AF9 inh)
CCC(=O)Nc1ccc2c(c1)OC[C@@H](C)N(C(=O)CN(C)C)C[C@@H](C)[C@H](OC)CN(C)C2=O	none
COc1ccc(NS(=O)(=O)c2cc(NC(=O)CCNC(=O)c3ccco3)ccc2OC)cc1	MLL AF4-AF9 inh 25 (no result: E-selectin induc)
O=C1OC(c2ccc(O)cc2)(c2ccc(O)cc2)c2ccccc21	none (no result: rRNA inh HTS)
Cc1ccc(C(=O)c2sc(Nc3ccccc3)c(C#N)c2N)cc1	GSIS activator 42.7 (no result: RAD54 branch, E-selectin induc, rRNA inh HTS, RAD52 anneal inh, MLL AF4-AF9 inh)
C[C@@H]1CCCCO[C@H](CN(C)S(=O)(=O)c2ccc(F)cc2)[C@H](C)CN([C@H](C)CO)C(=O)c2cc(NC(=O)NC3CCCCC3)ccc2O1	none
CCCNC(=O)N1CC2(CCN(Cc3ccccn3)CC2)c2c(n(C)c3cc(OC)ccc23)[C@H]1CO	none (no result: RAD54 branch)
Cc1cccc(-c2cc3nc4c(c(N5CCCC(O)C5)n3n2)CCC4)c1 (stereo unspecified)	GSIS activator 86 (no result: E-selectin induc, rRNA inh HTS, RAD52 anneal inh, MLL AF4-AF9 inh)
COc1ccc(NC(=O)COC(=O)CNC(=O)C2CCCCC2)cc1OC	GSIS activator 59.4
O=C1N/C(=N/S(=O)(=O)Cc2ccccc2)S/C1=C/c1ccc2c(c1)OCO2	rRNA inh HTS -40 (no result: E-selectin induc)
CC1(C)CC(=O)C=C(c2ccc(COC(=O)Cc3ccccc3)cc2)C1=O	rRNA inh HTS -22
Oc1ccc(CN2CCN(c3ccccc3)CC2)c2cccnc12	none (no result: E-selectin induc, MLL AF4-AF9 inh)
CC(C)OCCCNC(=O)c1c(N)n(/N=C/c2ccccn2)c2nc3ccccc3nc12	GSIS activator 76 (no result: E-selectin induc, rRNA inh HTS, RAD52 anneal inh, MLL AF4-AF9 inh)
O=C1CCc2cc(S(=O)(=O)N3CCN(c4ccccc4)CC3)cc3c2N1CCC3	none (no result: E-selectin induc)
O=C(NCC[C@H]1CC[C@H](NC(=O)Nc2cc(F)ccc2F)[C@H](CO)O1)Nc1ccc(Cl)cc1	none
COc1cccc(NC(=O)CN(C)C(=O)c2ccccc2Sc2ccccc2C#N)c1	rRNA inh HTS -18 (no result: E-selectin induc)
Cc1cc(NCCCn2ccnc2)n2ncc(-c3ccc(Cl)cc3)c2n1	none (no result: E-selectin induc, GSIS activator, rRNA inh HTS, RAD52 anneal inh, MLL AF4-AF9 inh)
O=C(/C=C(\Nc1cc(Cl)c(Cl)c(Cl)c1)c1ccccc1)c1ccccc1	none (no result: RAD54 branch, MLL AF4-AF9 inh)
NNC(=O)CCc1c[nH]c2ccccc12	none (no result: E-selectin induc, GSIS activator, rRNA inh HTS, RAD52 anneal inh, MLL AF4-AF9 inh)
C[C@@H]1CN([C@H](C)CO)C(=O)c2cc(NC(=O)Nc3ccc(F)cc3)ccc2O[C@@H]1CN(C)S(=O)(=O)c1cccs1	none
O=S(=O)(c1ccc(F)cc1)N1CCc2ccccc21	none (no result: E-selectin induc)
Cc1ccc(-c2ccc(C3[C@@H]4CN(C(=O)Nc5ccc(C(F)(F)F)cc5)C[C@H]3N4)cc2)cc1 (stereo partly specified)	GSIS activator active (no result: RAD54 branch)
COc1ccc2c3c(n(C)c2c1)[C@H](CO)NCC31CCN(Cc2ccc(Cl)cc2)CC1	MLL AF4-AF9 inh 44.1 (no result: RAD54 branch, RAD52 anneal inh)
COc1ccc2c3c(n(C)c2c1)[C@@H](CO)NCC31CCN(S(=O)(=O)c2cccc(C)c2)CC1	RAD52 anneal inh 54.1, MLL AF4-AF9 inh 27.4 (no result: RAD54 branch)
C[C@@H]1CN([C@H](C)CO)C(=O)c2cc(NC(=O)c3ccncc3)ccc2O[C@@H](C)CCCCO[C@H]1CN(C)Cc1ccc(C(=O)O)cc1	RAD52 anneal inh 99.0
O=C(C[C@@H]1C=C[C@@H](NC(=O)C2CC2)[C@@H](CO)O1)NCCCN1CCOCC1	none
COCCCNC(=O)C(=O)NCC(c1ccco1)N1CCN(c2ccc(OC)cc2)CC1 (stereo unspecified)	GSIS activator 49.6 (no result: E-selectin induc)
COc1ccc(S(=O)(=O)Nc2ccc3c(c2)C(=O)N([C@@H](C)CO)C[C@@H](C)[C@@H](CN(C)Cc2ccc(C(=O)Nc4ccccc4N)cc2)O3)cc1	E-selectin induc 34
Cc1ccccc1-c1ccc([C@H]2[C@H]3CN(C(=O)NC4CCCC4)CC(=O)N3[C@H]2CO)cc1	none (no result: RAD54 branch)
CCc1ccc(/C=N/NC(=O)c2cc(-c3cccc([N+](=O)[O-])c3)n[nH]2)cc1	rRNA inh HTS -19 (no result: E-selectin induc, GSIS activator)
CCSc1nc2ccccc2c(=O)n1Cc1ccc(F)cc1	rRNA inh HTS -19.1 (no result: RAD54 branch)
O=C(Cn1cc(CN2C(=O)COC[C@H]2c2ccccc2)nn1)Nc1nccs1	none (no result: E-selectin induc, GSIS activator, rRNA inh HTS)
CC(C)(C(=O)N1CCC1(C)C(=O)NS(=O)(=O)c1cccc(F)c1)c1ccccc1 (stereo unspecified)	none (no result: GSIS activator, rRNA inh HTS)
Cc1nnc(Sc2cc(NCCO)c([N+](=O)[O-])c3nonc23)s1	none (no result: RAD54 branch)
C[C@@H]1CN([C@H](C)CO)C(=O)Cc2cc(NC(=O)Nc3ccc4c(c3)OCO4)ccc2O[C@H]1CN(C)Cc1ccc(Cl)c(Cl)c1	E-selectin induc 300
C[C@@H]1CN([C@@H](C)CO)C(=O)c2cccc(NC(=O)c3cnccn3)c2O[C@H]1CN(C)S(=O)(=O)c1ccccc1	none (no result: RAD54 branch, RAD52 anneal inh, MLL AF4-AF9 inh)
CCn1c(SCc2ccc(Cl)cc2)nc2nc3c(cc2c1=O)CCCC3	rRNA inh HTS -22 (no result: E-selectin induc, GSIS activator)
